Only some compounds are listed: those with a hit (about 5.7% of all), similar ones and a draw of the others.
Mdm2-MdmX inh: inhibitors of human Mdm2-MdmX association, primary screen, cell-based, luminescence, split luciferase, SaOS-2, uHTS; Protein Mdm4 (Homo sapiens) + E3 ubiquitin-protein ligase Mdm2 (Homo sapiens), …; SaOS-2 split-luciferase Mdm2/MdmX complementation; inhibition, % at 8 µM; 330,000 compounds, 3% hits;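 active means inhibition of at least 50% at 8 µM in the primary screen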
Target sequence (O15151 whole entry, looked up): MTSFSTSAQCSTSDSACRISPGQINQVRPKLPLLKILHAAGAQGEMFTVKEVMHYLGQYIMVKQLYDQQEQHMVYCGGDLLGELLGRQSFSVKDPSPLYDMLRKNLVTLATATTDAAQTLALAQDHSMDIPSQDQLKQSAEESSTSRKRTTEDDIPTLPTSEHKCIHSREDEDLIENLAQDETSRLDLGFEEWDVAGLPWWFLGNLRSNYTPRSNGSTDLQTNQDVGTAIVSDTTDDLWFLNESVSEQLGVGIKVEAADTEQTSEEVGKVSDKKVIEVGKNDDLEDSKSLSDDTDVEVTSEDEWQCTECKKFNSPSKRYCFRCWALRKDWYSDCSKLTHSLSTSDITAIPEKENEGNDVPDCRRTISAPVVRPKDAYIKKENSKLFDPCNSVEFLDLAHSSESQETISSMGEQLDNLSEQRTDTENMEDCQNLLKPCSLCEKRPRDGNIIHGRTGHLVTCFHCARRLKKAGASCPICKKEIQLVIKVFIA
Target sequence (Q00987 whole entry, looked up): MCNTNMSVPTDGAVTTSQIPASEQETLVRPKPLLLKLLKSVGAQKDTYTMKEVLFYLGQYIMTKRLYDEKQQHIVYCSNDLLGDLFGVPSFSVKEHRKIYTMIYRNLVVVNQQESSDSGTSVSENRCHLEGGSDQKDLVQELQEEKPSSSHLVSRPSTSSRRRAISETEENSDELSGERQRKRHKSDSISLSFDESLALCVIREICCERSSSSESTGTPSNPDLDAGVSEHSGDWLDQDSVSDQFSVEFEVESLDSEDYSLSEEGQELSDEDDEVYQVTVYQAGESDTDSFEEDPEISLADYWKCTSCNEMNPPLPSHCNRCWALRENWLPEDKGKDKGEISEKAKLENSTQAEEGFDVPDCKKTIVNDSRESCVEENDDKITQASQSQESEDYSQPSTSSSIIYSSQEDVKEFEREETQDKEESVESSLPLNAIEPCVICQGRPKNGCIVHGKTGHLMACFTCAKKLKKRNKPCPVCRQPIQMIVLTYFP
Calb FLC: C. albicans growth inhibition with fluconazole, primary screen, CaCi-2 strain, Alamar Blue fluorescence; growth inhibition, % (test concentration not listed); AID 1979, 2009; 300,000 compounds, 0.57% hits; C. albicans CaCi-2 (fluconazole-resistant clinical isolate) + fluconazole, 48 h;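 active means growth inhibition above about 58% in most replicates, limit read from the data, passing the limit was not always enough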;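 further: all wells also contain fluconazole at 8 µg/ml as a sub-toxic cotreatment; 0% = median of DMSO wells and 100% = median of geldanamycin control wells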
Beta cell apopt: inhibitors of cytokine-induced beta cell apoptosis, primary screen, luminescence; protection from apoptosis, % (concentration not given with the values); 300,000 compounds, 0.8% hits; INS-1E cytokine-induced death, ATP luminescence, 48 h; percent of positive-control rescue, neutral wells zero;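 active means Every replicate reaches about 75%, or at least half do and their mean reaches it too, limit read from the data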;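 further: 0% = cytokine-treated negative control wells and 100% = positive control rescue; higher means more ATP so stronger rescue from cytokine killing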
SKKanGAS inh: S. pyogenes SKKanGAS growth inhibitors in kanamycin, primary screen, streptokinase expression inhibitor project, SKKanGAS strain, BacTiter-Glo luminescence; 6 h; inhibition, % at 7.5 µM; 300,000 compounds, 1.3% hits; AID 1662, 2009;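 active means mean replicate score, as percent of positive control median, at least 50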;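 further: strain carries kanamycin resistance gene driven by streptokinase promoter and grows in 40 µg/ml kanamycin; loss of luminescence reflects streptokinase promoter inhibition or plain growth inhibition; 0% = median of DMSO wells and 100% = positive control at its reference dose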
T cruzi repl: inhibitors of intracellular T. cruzi growth, primary screen, luminescence, NIH3T3 host cells; inhibition, % (concentration not given with the values); T. cruzi beta-gal in NIH3T3, 90 h; 300,000 compounds, 1.4% hits;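 active means mean inhibition across valid replicates above about 55%, limit read from the data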;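 further: signal also drops with host cell toxicity which is not excluded here; 0% = plate median of DMSO wells and 100% = zero luminescence signal; higher percent means less beta-gal luminescence so fewer parasites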
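compound dosing = single 50 nL compound addition per well in DMSO | material = NIH/3T3 host cells with β-galactosidase reporter T. cruzi | input = 5,000 host fibroblasts per well | timing = ≥90 h infection period, 3 h prior cell attachment | read-out basis = percent inhibition of parasite-derived β-gal signal | detection = GalScreen β-gal luminescence, detergent lysis, 60 min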
CSC inhib: cancer stem cell viability inhibitors, primary screen, luminescence. cancer stem cell-like cells viability. 300,000 compounds, 1.1% hits. inhibition, % at 7.5 µM; in the data active means inhibition above about 75%; tested in HMLE shEcad cells
The depositor's hits bear a star; ? = inconclusive; . = not tested or not shown.

SMILES | Mdm2-MdmX inh | Calb FLC | Beta cell apopt | SKKanGAS inh | T cruzi repl | CSC inhib
Cc1nnc(NC(=O)CSc2ncnc3scc(-c4ccccc4)c23)s1 | 12 | 9 | -1 | 0 | -4 | 40
COc1ccc(-c2csc(N(CCCN(C)C)C(=O)c3cccs3)n2)cc1 | 44 | 8 | -29 | -2 | 66* | -7
O=C(NCCS(=O)(=O)N1CCCCC1)c1ccccc1 | 6 | 1 | -4 | -1 | -12 | -11
CC(C)NCC(=O)Nc1c2c(nc3ccccc13)CCC2 | -16 | -8 | -4 | 0 | -18 | -14
OC1CN=C2CCCc3c2n(c2ccc(Cl)cc32)C1 (configuration not stated) | 23 | -15 | 4 | 5 | 11 | -11
COc1ccc(-c2noc(CSc3nc4sc(C)c(C)c4c(=O)n3-c3ccccc3)n2)cc1 | 44 | -19 | 5 | 3 | 13 | 11
O=C1[C@@H]2Cc3c([nH]c4ccccc34)C(c3cccc([N+](=O)[O-])c3)N2C(=O)CN1C1CCN(Cc2ccccc2)CC1 (some centres not stated) | 49 | 18 | 5 | 15 | 71* | 55
CN(C)c1cc(N/N=C/c2ccc(Cl)cc2)nc(N(C)C)n1 | . | 98* | . | -21 | ? | .
COc1ccccc1NC(=S)N(CCc1c(C)[nH]c2ccccc12)Cc1cccs1 | 24 | -7 | -2 | 40 | 22 | 18
CCOC(=O)c1sc(=NC(=O)c2ccco2)n(C)c1C | -57 | 106* | 2 | . | . | -3
O=C(NNS(=O)(=O)c1ccc2ccccc2c1)c1cccnc1 | 3 | -2 | -6 | 1 | 0 | -5
C=CCNC(=S)N/N=C/c1ccc(-c2ccc(Cl)cc2Cl)o1 | 7 | 21 | 22 | 18 | 60* | 39
CCn1c(NC(=O)c2cccc(Cn3cc(Cl)cn3)c2)nc2ccccc21 | 43 | 9 | . | 85* | 47 | 22
CCCC(=O)Nc1cc2c3c(c1)C(C)C(=O)N3CCC2 (configuration not stated) | 16 | -2 | -11 | 3 | -8 | -9
COc1ccc(C2=NS(=O)(=O)N(C)C(C(=O)Nc3ccc(F)cc3F)=C2)cc1 | 33 | 11 | 1 | 3 | -24 | 7
CCOC(=O)N1CCN(S(=O)(=O)c2ccc(C(=O)Nc3nnc(CC)o3)cc2)CC1 | 8 | 6 | 2 | 1 | -10 | .
O=C(Nc1nc(-c2ccccc2)cs1)c1cccc([N+](=O)[O-])c1 | -28 | -32 | 5 | 19 | 55* | 19
O=C(Cn1cc(S(=O)(=O)Cc2cccc([N+](=O)[O-])c2)c2ccccc21)N1CCOCC1 | 25 | . | -1 | -2 | -5 | 0
COc1ccc(/C=C/C(=O)c2ccc[nH]2)c(OC)c1OC | 8 | -2 | -8 | 3 | 1 | -6
Nn1c(COc2ccccc2F)nnc1SCC(=O)NC1CC1 | -5 | 0 | -16 | -5 | -7 | 8
Cc1ccc(NC(=O)CN2C(=O)NC3(CCCc4ccccc43)C2=O)c(C)c1 (configuration not stated) | 6 | . | . | . | . | .
COc1ccc2c(c1)NC(C)(C)C=C2C | -6 | 1 | 13 | 36 | 66* | -3
Oc1ccc(Cl)cc1CNc1cccc2cccnc12 | 50 | 2 | 65 | 57* | 0 | 24
CC1(c2ccc(O)cc2)NC(=O)N(c2ccccc2)N1 (configuration not stated) | 15 | -63 | -3 | 0 | -12 | 109*
Cc1cccc(NC(=S)NC(NC(=O)OCc2ccccc2)C(Cl)(Cl)Cl)c1 (configuration not stated) | 19 | -7 | 10 | 14 | 57* | 34
SMILES | Mdm2-MdmX inh | Calb FLC | Beta cell apopt | SKKanGAS inh | T cruzi repl | CSC inhib
COc1ccc(-c2nc(C#N)c(NCc3ccc(F)cc3)o2)cc1OC | 8 | 12 | 21 | -6 | -10 | 1
CCOc1ccc(/C=N/NC(=O)c2[nH]ncc2Br)c(O)c1 | -20 | 114* | 77* | -8 | 55* | 87*
Cc1c(-c2nc(N)nc(Nc3ccc(F)cc3)n2)oc2ccccc12 | 8 | 1 | . | 0 | 62* | 21
Cc1ccc(N=Nc2ccc(O)c(P(=O)(c3ccccc3)c3ccccc3)c2)cc1 | 10 | -2 | 0 | 50* | 12 | 14
CN(C)CCCOc1ccc(Cl)cc1Br | 16 | -11 | -7 | -6 | 68* | -12
O=C(NCCc1ccc(C(F)(F)F)cc1)C1CC(=O)N(Cc2ccccc2)C1 (configuration not stated) | 8 | . | -2 | . | . | .
CCN1CCN(c2oc(/C=C/c3ccccc3)nc2C#N)CC1 | 2 | -5 | 6 | 3 | 26 | -4
O=c1c2ccc(Cl)cc2nc(-c2ccc([N+](=O)[O-])cc2)n1O | 6 | 87* | 12 | 1 | -26 | 31
Cc1csc(SCC(=O)NC2CCC(C)CC2)n1 (configuration not stated) | -10 | -3 | -3 | 0 | -4 | -6
CN(C(=S)NC(=O)c1ccccc1Br)C1CCCCC1 | -30 | 24 | 0 | 4 | -21 | -1
Nc1ncnc2c1ncn2C1O[C@H](CO)[C@@H](O)[C@@H]1O (some centres not stated) | 29 | . | . | . | . | 3
O=C(Nc1ccc(-c2nnc3n2CCCCC3)cc1)c1cc2ccccc2o1 | 19 | -16 | 6 | -4 | 24 | -5
Cc1cc(C)nc(NC(=NCCc2c[nH]c3ccccc23)NC(=O)Nc2ccc(Cl)cc2)n1 | 39 | 3 | 20 | 20 | 49 | 97*
O=C(c1ccc(-c2ccc(Cl)cc2)o1)N1CCN(c2ccc([N+](=O)[O-])cc2Cl)CC1 | 3 | -4 | 113* | 7 | 46 | 43
O=C(/C=C/c1ccc2c(c1)OCCCO2)c1ccc2ccccc2c1O | 15 | 5 | -6 | 1 | -1 | 95*
Cc1nc(N2CCN(Cc3ccccc3)CC2)nc2c1C(=O)CC(C)C2 (configuration not stated) | 18 | -4 | -3 | 21 | 71* | 5
O=C(Nc1ccc(Cl)c(Cl)c1)N(Cc1cccnc1)Cc1ccco1 | 6 | 11 | 6 | 2 | 56* | 8
CN1CCN(C(c2ccccc2)c2ccccc2)CC1 | 15 | . | 0 | . | . | -3
NC(=O)c1ccccc1NC(=O)c1cc(S(=O)(=O)N2CCCCC2)ccc1N1CCOCC1 | -10 | . | 6 | . | . | .
CCn1c(CC(=O)Nc2ccc(OC)cc2)nnc1SCC(=O)N1CCOCC1 | 15 | -7 | -1 | 0 | -3 | 1
Cc1noc(C)c1CSCC(=O)Nc1cc(S(=O)(=O)N2CCOCC2)ccc1OC(C)C | -1 | -11 | . | 3 | 13 | 2
COc1cc(C(=O)Nc2nc(-c3ccc(C)cc3)cs2)ccc1OCC(=O)N1CCOCC1 | 23 | -3 | 7 | 13 | 55* | -13
CC(C)(C)n1nnnc1C(c1cccnc1)N1CCN(c2ccccc2)CC1 (configuration not stated) | 3 | -4 | 0 | 2 | 55* | -7

Bioassay records deposited in PubChem by several laboratories.
